How the values were obtained:
[1] = biological target: T1, Delta-type opioid receptor (Rattus norvegicus, UniProt P33533); experiment: Tested for binding affinity by [3H]diprenorphine displacement for Opioid receptor delta 1 are carried on crude membrane fractions obtained from the whole rat brain minus cerebellum.; format: tissue-based
Method in brief: (§1)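 Rat whole-brain (minus cerebellum) crude membranes, 1 mg protein/tube, in 50 mM Tris-HCl pH 7.4 with aprotinin, leupeptin and bacitracin. […] U50,488 and DAMGO (300 nM each) saturate κ and µ sites; 1 µM DPDPE defines nonspecific binding. Compounds tested at 10^-11 to 10^-5 M. Ki values are the mean of three experiments in duplicate.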

Mu-type opioid receptor [2] = biological target: T2, Mu-type opioid receptor (Rattus norvegicus, UniProt P33535); experiment: Tested for binding affinity by [3H]diprenorphine displacement for Opioid receptor mu 1 was carried on crude membrane fractions obtained from the whole rat brain minus cerebellum..; format: tissue-based
Method in brief: as §1, with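 “and DADLE” for “and DAMGO”, “and δ” for “and µ”, “µM DAMGO” for “µM DPDPE”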

[3] = biological target: T1, Delta-type opioid receptor; experiment: Displacement of [3H]diprenorphine opioid receptor delta 1 on crude membrane fractions obtained from the whole rat brain (minus cerebellum); format: tissue-based; method in brief: as §1
[4] = biological target: Opioid receptors; mu & kappa (UniProt P41145+P35372); experiment: Ratio of affinity towards mu and kappa opioid receptors; format: protein assay
Mu-type opioid receptor [5] = biological target: T2, Mu-type opioid receptor; experiment: Displacement of [3H]diprenorphine from opioid receptor mu 1 on crude membrane fractions obtained from whole rat brain (minus cerebellum); format: tissue-based
Method in brief: as §1, with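 “and DADLE” for “and DAMGO”, “and δ” for “and µ”, “µM DAMGO” for “µM DPDPE”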

[6] = biological target: Kappa-type opioid receptor (Cavia porcellus, UniProt P41144); experiment: Displacement of [3H]-U-69,593 from Opioid receptor kappa 1 in guinea pig cerebellar.
Cavia porcellus = species: Cavia porcellus; experiment: (§2) Ratio of affinity towards delta to kappa opioid receptor
[7] = biological target: Opioid receptors; delta & kappa (Homo sapiens) (UniProt P41145+P41143); experiment: as §2; format: protein assay
Mus musculus [8] = experiment: Effective dose after 10 mg/kg of nor-BNI administered subcutaneously 10 min before agonist administered in mouse rotarod test; format: functional; conditions: sc, route subcutaneous
Method in brief: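 Male albino Swiss mice received nor-BNI 10 mg/kg sc 10 min before agonist (sc, saline/0.5% CMC). 30 min after agonist, mice were placed on an accelerating rotarod with three trials; failure in any trial counted as impaired. ED50 is […].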

Mus musculus [9] = experiment: Antinociceptive activity by measuring effective dose after 10 mg/kg of nor-BNI administered subcutaneously 10 min before agonist administered in mouse; format: functional; conditions: sc, route subcutaneous
Method in brief: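 Male albino Swiss mice (20-25 g) given compound sc in saline with 0.5% CMC (0.1-10 mg/kg) 30 min before testing. nor-BNI 10 mg/kg sc given 10 min before agonist. Acetylcholine-induced abdominal constrictions were counted for 5 min after ip acetylcholine. ED50 is the dose that halves constrictions relative to vehicle.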

T2 sequence (P33535 whole entry): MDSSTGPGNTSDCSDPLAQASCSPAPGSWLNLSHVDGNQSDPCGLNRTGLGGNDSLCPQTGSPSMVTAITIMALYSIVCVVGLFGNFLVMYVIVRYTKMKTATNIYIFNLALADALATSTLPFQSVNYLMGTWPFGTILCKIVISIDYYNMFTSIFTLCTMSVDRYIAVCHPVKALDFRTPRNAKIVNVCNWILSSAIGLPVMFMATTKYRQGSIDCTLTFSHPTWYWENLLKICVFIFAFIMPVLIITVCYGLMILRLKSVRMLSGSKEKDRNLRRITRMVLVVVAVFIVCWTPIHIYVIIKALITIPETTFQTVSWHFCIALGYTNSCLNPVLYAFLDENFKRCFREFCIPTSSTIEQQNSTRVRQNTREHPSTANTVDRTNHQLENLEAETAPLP
Chain of Opioid receptors; mu & kappa (P35372 whole entry, looked up): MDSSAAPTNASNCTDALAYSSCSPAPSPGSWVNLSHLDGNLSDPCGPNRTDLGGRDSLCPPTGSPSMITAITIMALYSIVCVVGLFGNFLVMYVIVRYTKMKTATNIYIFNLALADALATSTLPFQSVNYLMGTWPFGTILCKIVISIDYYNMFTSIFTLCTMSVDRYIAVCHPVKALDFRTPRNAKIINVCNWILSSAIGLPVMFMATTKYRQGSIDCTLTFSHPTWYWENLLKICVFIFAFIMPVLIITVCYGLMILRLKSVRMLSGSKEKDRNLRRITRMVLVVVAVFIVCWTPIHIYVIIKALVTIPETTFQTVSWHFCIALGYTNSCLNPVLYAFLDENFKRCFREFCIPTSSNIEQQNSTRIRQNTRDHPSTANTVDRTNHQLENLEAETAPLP
Chain of Opioid receptors; mu & kappa (P41145 whole entry, looked up): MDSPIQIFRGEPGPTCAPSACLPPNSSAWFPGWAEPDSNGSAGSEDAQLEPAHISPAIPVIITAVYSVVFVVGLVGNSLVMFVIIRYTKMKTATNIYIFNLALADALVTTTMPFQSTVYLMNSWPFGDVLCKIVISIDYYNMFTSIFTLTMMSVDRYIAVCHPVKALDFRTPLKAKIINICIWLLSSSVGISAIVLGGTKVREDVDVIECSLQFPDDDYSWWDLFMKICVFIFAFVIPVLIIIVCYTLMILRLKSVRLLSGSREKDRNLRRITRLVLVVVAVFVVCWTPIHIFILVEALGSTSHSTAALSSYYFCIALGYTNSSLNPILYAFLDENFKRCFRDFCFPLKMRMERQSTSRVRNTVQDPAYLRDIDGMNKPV
T1 sequence (P33533 whole entry): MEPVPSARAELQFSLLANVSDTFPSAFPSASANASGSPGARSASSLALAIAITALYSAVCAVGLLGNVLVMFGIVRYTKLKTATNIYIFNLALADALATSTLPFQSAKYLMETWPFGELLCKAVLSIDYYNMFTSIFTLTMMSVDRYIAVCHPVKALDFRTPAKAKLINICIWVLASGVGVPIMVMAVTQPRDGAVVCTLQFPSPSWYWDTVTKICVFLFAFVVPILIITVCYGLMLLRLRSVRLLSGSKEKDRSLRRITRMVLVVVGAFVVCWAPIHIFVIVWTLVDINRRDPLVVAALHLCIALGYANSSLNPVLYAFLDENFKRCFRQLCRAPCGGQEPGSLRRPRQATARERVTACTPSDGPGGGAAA
Chain of Kappa-type opioid receptor (P41144 whole entry): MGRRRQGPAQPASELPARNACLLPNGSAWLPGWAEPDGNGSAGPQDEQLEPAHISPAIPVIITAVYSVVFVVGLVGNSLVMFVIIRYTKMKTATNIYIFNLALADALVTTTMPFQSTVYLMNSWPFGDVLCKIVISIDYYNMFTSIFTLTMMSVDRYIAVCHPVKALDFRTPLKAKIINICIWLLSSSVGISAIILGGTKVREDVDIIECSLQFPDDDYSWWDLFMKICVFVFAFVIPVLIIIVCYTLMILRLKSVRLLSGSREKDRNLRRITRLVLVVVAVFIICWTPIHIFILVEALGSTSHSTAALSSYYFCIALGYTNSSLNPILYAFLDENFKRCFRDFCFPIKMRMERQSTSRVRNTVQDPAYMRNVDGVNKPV
Chain of Opioid receptors; delta & kappa (Homo sapiens) (P41143 whole entry, looked up): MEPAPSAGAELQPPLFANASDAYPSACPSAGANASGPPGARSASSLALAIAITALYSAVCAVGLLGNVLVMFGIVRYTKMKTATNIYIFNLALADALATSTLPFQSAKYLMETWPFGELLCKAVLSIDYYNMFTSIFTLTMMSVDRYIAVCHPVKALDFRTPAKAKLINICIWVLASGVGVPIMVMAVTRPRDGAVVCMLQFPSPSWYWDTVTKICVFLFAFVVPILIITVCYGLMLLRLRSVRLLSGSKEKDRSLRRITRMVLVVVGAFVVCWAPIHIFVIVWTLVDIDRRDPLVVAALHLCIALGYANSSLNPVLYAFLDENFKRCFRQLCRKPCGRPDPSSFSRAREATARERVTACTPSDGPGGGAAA
Chain of Opioid receptors; delta & kappa (Homo sapiens) (P41145 whole entry, looked up): as the sequence (P41145 whole entry, looked up) above

SMILES | Ki [1] | Ki (Mu-type opioid receptor [2]) | Ki [3] | Selectivity ratio [4] | Ki (Mu-type opioid receptor [5]) | Ki [6] | Selectivity ratio (Cavia porcellus) | Ratio [7] | ED50 (Mus musculus [8]) | ED50 (Mus musculus [9])
COC(=O)[C@]1(c2ccccc2)C[C@@H]1CN1CC[C@@]2(C)c3cc(O)ccc3CC1[C@@H]2C | > 25 µM | > 25 µM | – | – | – | – | – | – | – | –
CCCC(=N)NCCCNC(=O)C(CC(C)C)NC(=O)CNC(=O)[C@]1(c2ccccc2)CC1CN1CC[C@@]2(C)c3cc(O)ccc3CC1C2C (some centres not stated) | – | – | 9.54 µM | 133 | 10.7 µM | 0.0808 µM | 118 | – | – | –
CC(C)CC(NC(=O)CNC(=O)[C@]1(c2ccccc2)CC1CN1CC[C@@]2(C)c3cc(O)ccc3CC1C2C)C(=O)NCCCCN=C(N)N (some centres not stated) | – | – | 3.5 µM | 91.7 | 6.16 µM | 0.0672 µM | 52.1 | – | – | –
CC(C)CC(NC(=O)CNC(=O)[C@]1(c2ccccc2)CC1CN1CC[C@@]2(C)c3cc(O)ccc3CC1C2C)C(=O)NCCCCCCN (some centres not stated) | – | – | 6.05 µM | 101 | 8.07 µM | 0.0796 µM | 76 | – | – | –
CCC(=N)NCCCNC(=O)C(CC(C)C)NC(=O)CNC(=O)[C@]1(c2ccccc2)CC1CN1CC[C@@]2(C)c3cc(O)ccc3CC1C2C (some centres not stated) | – | – | 10.4 µM | 42.5 | 10.9 µM | 0.256 µM | 40.5 | – | – | –
CC(C)CC(NC(=O)[C@]1(c2ccccc2)CC1CN1CC[C@@]2(C)c3cc(O)ccc3CC1C2C)C(=O)NCCCCCCN (some centres not stated) | – | – | 3.42 µM | 12.7 | 3.08 µM | 0.242 µM | – | 14.1 | – | –
CC(C)CC(NC(=O)[C@]1(c2ccccc2)CC1CN1CC[C@@]2(C)c3cc(O)ccc3CC1C2C)C(=O)NCCCCCCN=C(N)N (some centres not stated) | – | – | 2.83 µM | 18.9 | 2.63 µM | 0.139 µM | 20.3 | – | – | –
CC[C@H](C)[C@H](NC(=O)[C@H](CCCN=C(N)N)NC(=O)[C@H](CCCN=C(N)N)NC(=O)[C@]1(c2ccccc2)C[C@@H]1CN1CC[C@@]2(C)c3cc(O)ccc3CC1C2C)C(=O)OC (some centres not stated) | – | – | > 25 µM | 58.7 | 4.6 µM | 0.0784 µM | – | – | – | –
CCCC(=N)NCCCCCCNC(=O)C(CC(C)C)NC(=O)CNC(=O)[C@]1(c2ccccc2)CC1CN1CC[C@@]2(C)c3cc(O)ccc3CC1C2C (some centres not stated) | – | – | 2.43 µM | 125 | 2.27 µM | 0.0154 µM | 158 | – | – | –
CC(C)CC(NC(=O)CNC(=O)[C@]1(c2ccccc2)CC1CN1CC[C@@]2(C)c3cc(O)ccc3CC1C2C)C(=O)NCCCN (some centres not stated) | – | – | 10.6 µM | 57 | 16.1 µM | 0.282 µM | 37.6 | – | – | –
CCC(=N)NCCCCCCNC(=O)C(CC(C)C)NC(=O)CNC(=O)[C@]1(c2ccccc2)CC1CN1CC[C@@]2(C)c3cc(O)ccc3CC1C2C (some centres not stated) | – | – | 5.06 µM | 89.8 | 4.21 µM | 0.0469 µM | 108 | – | – | –
CCCCC(=N)NCCCCCNC(=O)C(CC(C)C)NC(=O)[C@]1(c2ccccc2)CC1CN1CC[C@@]2(C)c3cc(O)ccc3CC1C2C (some centres not stated) | – | – | 3.59 µM | 24.3 | 2.38 µM | 0.0981 µM | 36.6 | – | – | –
CCC(=N)NCCCCCNC(=O)C(CC(C)C)NC(=O)CNC(=O)[C@]1(c2ccccc2)CC1CN1CC[C@@]2(C)c3cc(O)ccc3CC1C2C (some centres not stated) | – | – | 5.58 µM | 70.5 | 4.82 µM | 0.0684 µM | 81.6 | – | – | –
CCCC(=N)NCCCCNC(=O)C(CC(C)C)NC(=O)CNC(=O)[C@]1(c2ccccc2)CC1CN1CC[C@@]2(C)c3cc(O)ccc3CC1C2C (some centres not stated) | – | – | 7.28 µM | 100 | 6.78 µM | 0.0678 µM | 107 | – | – | –
CCCCC(=N)NCCCNC(=O)C(CC(C)C)NC(=O)CNC(=O)[C@]1(c2ccccc2)CC1CN1CC[C@@]2(C)c3cc(O)ccc3CC1C2C (some centres not stated) | – | – | 4.95 µM | 192 | 3.46 µM | 0.018 µM | 275 | – | – | –
CCCCC(=N)NCCCCCNC(=O)C(CC(C)C)NC(=O)CNC(=O)[C@]1(c2ccccc2)CC1CN1CC[C@@]2(C)c3cc(O)ccc3CC1C2C (some centres not stated) | – | – | 2.75 µM | – | 2.53 µM | 0.0067 µM | – | – | 9.2 mg/kg | 0.88 mg/kg
CCCC(=N)NCCCCCCNC(=O)C(CC(C)C)NC(=O)[C@]1(c2ccccc2)CC1CN1CC[C@@]2(C)c3cc(O)ccc3CC1C2C (some centres not stated) | – | – | 3.46 µM | 15.6 | 1.9 µM | 0.122 µM | 28.4 | – | – | –
CC(C)CC(NC(=O)CNC(=O)[C@]1(c2ccccc2)CC1CN1CC[C@@]2(C)c3cc(O)ccc3CC1C2C)C(=O)NCCCCCN=C(N)N (some centres not stated) | – | – | – | 81.1 | – | – | 73.1 | – | – | –
CC(C)CC(NC(=O)CNC(=O)[C@]1(c2ccccc2)CC1CN1CC[C@@]2(C)c3cc(O)ccc3CC1C2C)C(=O)NCCCCN (some centres not stated) | – | – | 10.5 µM | 49.1 | 13.2 µM | 0.27 µM | 38.7 | – | – | –
CCC(=N)NCCCCCCNC(=O)C(CC(C)C)NC(=O)[C@]1(c2ccccc2)CC1CN1CC[C@@]2(C)c3cc(O)ccc3CC1C2C (some centres not stated) | – | – | 3.55 µM | 25.3 | 2.94 µM | 0.116 µM | 30.5 | – | – | –
CC(C)CC(NC(=O)CNC(=O)[C@]1(c2ccccc2)CC1CN1CC[C@@]2(C)c3cc(O)ccc3CC1C2C)C(=O)NCCCCCN (some centres not stated) | – | – | 9.58 µM | 44.4 | 10.9 µM | 0.246 µM | 38.9 | – | – | –
CC(C)CC(NC(=O)CNC(=O)[C@]1(c2ccccc2)CC1CN1CC[C@@]2(C)c3cc(O)ccc3CC1C2C)C(=O)NCCCN=C(N)N (some centres not stated) | – | – | – | 128 | – | – | 51.4 | – | – | –
CCC(=N)NCCCCNC(=O)C(CC(C)C)NC(=O)CNC(=O)[C@]1(c2ccccc2)CC1CN1CC[C@@]2(C)c3cc(O)ccc3CC1C2C (some centres not stated) | – | – | 9.7 µM | 42.6 | 7.48 µM | 0.176 µM | 55.2 | – | – | –
CCCCC(=N)NCCCCCCNC(=O)C(CC(C)C)NC(=O)[C@]1(c2ccccc2)CC1CN1CC[C@@]2(C)c3cc(O)ccc3CC1C2C (some centres not stated) | – | – | 3.26 µM | 27.9 | 2.26 µM | 0.081 µM | 40.2 | – | – | –
CCCCC(=N)NCCCCNC(=O)C(CC(C)C)NC(=O)CNC(=O)[C@]1(c2ccccc2)CC1CN1CC[C@@]2(C)c3cc(O)ccc3CC1C2C (some centres not stated) | – | – | 3.66 µM | 325 | 3.31 µM | 0.0102 µM | 359 | – | – | –
CCCC(=N)NCCCCCNC(=O)C(CC(C)C)NC(=O)CNC(=O)[C@]1(c2ccccc2)CC1CN1CC[C@@]2(C)c3cc(O)ccc3CC1C2C (some centres not stated) | – | – | 5.21 µM | 110 | 7.19 µM | 0.0653 µM | 79.8 | – | – | –
CCCCC(=N)NCCCCCCNC(=O)C(CC(C)C)NC(=O)CNC(=O)[C@]1(c2ccccc2)CC1CN1CC[C@@]2(C)c3cc(O)ccc3CC1C2C (some centres not stated) | – | – | 2.23 µM | – | 2.15 µM | 0.0053 µM | – | – | 11.9 mg/kg | 1.1 mg/kg
CC(C)CC(NC(=O)CNC(=O)[C@]1(c2ccccc2)CC1CN1CC[C@@]2(C)c3cc(O)ccc3CC1C2C)C(=O)NCCCCCCN=C(N)N (some centres not stated) | – | – | – | 94.3 | – | – | 84.2 | – | – | –

From ChEMBL document CHEMBL1133607, “Nonpeptide analogues of dynorphin A(1-8): design, synthesis, and pharmacological evaluation of kappa-selective agonists” (J Med Chem, 2000)
